# Assay results from different studies.
# Lines come from different studies, so protocols differ.
# Target: Beta-adrenergic receptor kinase 1 (GRK2, Homo sapiens, UniProt P25098)
# One construct used (P25098 1-689): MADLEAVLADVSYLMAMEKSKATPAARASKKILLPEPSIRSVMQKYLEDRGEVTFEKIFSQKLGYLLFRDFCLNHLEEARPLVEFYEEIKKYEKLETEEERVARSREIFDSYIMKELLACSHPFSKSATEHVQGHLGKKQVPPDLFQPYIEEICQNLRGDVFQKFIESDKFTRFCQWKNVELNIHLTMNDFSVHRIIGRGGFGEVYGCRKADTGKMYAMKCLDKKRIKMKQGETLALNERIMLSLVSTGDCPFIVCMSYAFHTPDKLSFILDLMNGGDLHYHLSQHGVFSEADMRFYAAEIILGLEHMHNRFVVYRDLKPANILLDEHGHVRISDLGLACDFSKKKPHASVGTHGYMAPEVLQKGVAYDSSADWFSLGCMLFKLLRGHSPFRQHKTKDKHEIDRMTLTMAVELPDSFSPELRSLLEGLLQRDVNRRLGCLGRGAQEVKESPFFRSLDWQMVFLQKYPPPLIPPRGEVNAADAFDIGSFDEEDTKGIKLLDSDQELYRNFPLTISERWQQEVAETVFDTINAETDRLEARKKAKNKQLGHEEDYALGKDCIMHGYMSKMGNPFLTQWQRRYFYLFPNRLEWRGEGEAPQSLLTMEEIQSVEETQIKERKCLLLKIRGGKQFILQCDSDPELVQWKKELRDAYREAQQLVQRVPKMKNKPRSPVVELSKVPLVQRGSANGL
SMILES,test,setting,remaining binding
Nc1ncc2c(n1)-c1c([nH]c3ccc(C#CC4CC4)cc13)CCCC2,"binding, competition with immobilised ligand",1 µM,87%
CO[C@H]1CC[C@H](CNc2ccc(S(=O)(=O)NC(=O)c3ccc(N4CCN(CC5=C(c6ccc(Cl)cc6)CC(C)(C)CC5)CC4)cc3Oc3cnc4[nH]ccc4c3)cc2[N+](=O)[O-])CC1,"cell-free assay, competition with immobilised ligand",1 µM,85%
CN(C)c1nccc(-c2cnn3ncccc23)n1,"binding, competition with immobilised ligand",1 µM,74%
O=C(c1ccc(Nc2ncc(Cl)c(-c3cc4ccccc4s3)n2)cc1)N1CCC(N2CCCC2)CC1,"binding, competition with immobilised ligand",1 µM,71%
COc1cnc(Nc2cccc(S(N)(=O)=O)c2)nc1N1CCN(c2ccccc2)CC1,"binding, competition with immobilised ligand",1 µM,88%
O=C(c1ccc(Nc2ncc(Cl)c(-c3ccc(Cl)s3)n2)cc1)N1CCC(N2CCCC2)CC1,"binding, competition with immobilised ligand",1 µM,98%
N[C@@H]1CCN(c2nccc(-c3cnn4ncccc34)n2)C1,binding,1 µM,82%
Cc1c(NC(=O)c2cc(C(N)=O)nc3cc(F)ccc23)c(C(F)(F)F)nn1Cc1ccc(C(C)(C)C)cc1,"cell-free assay, competition with immobilised ligand",1 µM,100%
COc1ccnn2ncc(-c3ccnc(N(C)C)n3)c12,binding,1 µM,100%
COc1ncc2cc3ccccc3nc2c1C#N,"cell-free assay, competition with immobilised ligand",5 µM,100%
CN(C)c1ncc(F)c(-c2cnn3ncccc23)n1,"binding, competition with immobilised ligand",1 µM,88%
O=C(NCC1CCOCC1)c1n[nH]cc1NC(=O)c1c(F)cccc1F,"binding, competition with immobilised ligand",1 µM,71%
Cc1nc(C2CCN(C(=O)c3ccc(OC(F)(F)F)cc3N)CC2)c2ncc(N3CCN(C)CC3)cc2n1,"cell-free assay, competition with immobilised ligand",1 µM,92%
CNC(=O)[C@@H]1CC[C@@H](n2c(-c3ccc4cnccc4c3)nc3ccc(C(=O)NCc4cccc(C(N)=O)c4)cc32)C1,"binding, competition with immobilised ligand",1 µM,92%
CO[C@@H](C)c1c(Nc2ccc([C@@H](N(C)C(=O)C3CCS(=O)(=O)CC3)C(F)(F)F)cc2)cnc2cc(Cl)nn12,"cell-free assay, competition with immobilised ligand",1 µM,92%
C[C@@H]1CCN(c2nccc(-c3cnn4ncccc34)n2)C1,"binding, competition with immobilised ligand",1 µM,57%
Nc1cnc(N2CCc3cc(S(=O)(=O)Nc4c(F)cc(Cl)cc4F)cc(N4CCCC4=O)c32)nc1,"cell-free assay, competition with immobilised ligand",1 µM,100%
O=C(c1ccc(Nc2nccc(-c3cc4ccccc4s3)n2)cc1)N1CCC(N2CCCC2)CC1,"binding, competition with immobilised ligand",1 µM,100%
CN(C)c1nccc(-c2cnc3ncccn23)n1,"binding, competition with immobilised ligand",1 µM,92%
COc1ccc2c(c1)O[C@H](c1ccc(OC)c(OC)c1)C[C@@H]2NC(=O)C1(c2ccc3c(c2)OC(F)(F)O3)CC1,"cell-free assay, competition with immobilised ligand",1 µM,84%
